Assay results as given in ChEMBL document CHEMBL1132973, “Design, synthesis, and antimicrobial activity of 6-O-substituted ketolides active against resistant respiratory tract pathogens” (2000).
Values after ≈ are worked out from the molar mass of the structure shown.

Tests used:
Assay type in all cases: functional
[1] = tested on: Streptococcus pyogenes; test: In vitro antibacterial activity against Streptococcus pyogenes strain EES 61.
Method in brief: (§1)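 MICs in µg/mL determined by agar dilution per NCCLS recommendations. Panel includes erythromycin-susceptible strains (S. aureus ATCC 6538P, S. pyogenes EES 61, S. pneumoniae ATCC 6303); ermA MLS_B-resistant S. aureus (A 5177 inducible, A 5278 constitutive); ermB strains (S. pyogenes 930, S. pneumoniae 5737); efflux strains (S. pyogenes PIU 2548 mefA, S. pneumoniae 5649 mefE); and β-lactamase-positive ampicillin-resistant H. influenzae DILL.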

[2] = tested on: Streptococcus pyogenes; test: In vitro antibacterial activity against Streptococcus pyogenes strain PIU 2548.; method in brief: as §1
[3] = tested on: Haemophilus influenzae; test: In vitro antibacterial activity against Haemophilus influenzae strain DILL.; method in brief: as §1
[4] = tested on: Streptococcus pneumoniae; test: In vitro antibacterial activity against Streptococcus pneumoniae strain 5649.; method in brief: as §1
[5] = tested on: Staphylococcus aureus; test: In vitro antibacterial activity against Staphylococcus aureus strain ATCC 6538P.; method in brief: as §1
[6] = tested on: Staphylococcus aureus; test: In vitro antibacterial activity against Staphylococcus aureus strain A 5278.; method in brief: as §1
[7] = tested on: Staphylococcus aureus; test: In vitro antibacterial activity against Staphylococcus aureus strain A 5177.; method in brief: as §1
[8] = tested on: Streptococcus pneumoniae; test: In vitro antibacterial activity against Streptococcus pneumoniae strain 5737.; method in brief: as §1
[9] = tested on: Streptococcus pneumoniae; test: In vitro antibacterial activity against Streptococcus pneumoniae strain ATCC 6303.; method in brief: as §1
[10] = tested on: Streptococcus pyogenes; test: In vitro antibacterial activity against Streptococcus pyogenes strain 930.; method in brief: as §1
[11] = tested on: Staphylococcus aureus; test: In vitro antibacterial activity against Staphylococcus aureus strain ATCC 6538P; method in brief: as §1
[12] = tested on: Streptococcus pneumoniae; test: (§2) In vivo antibacterial activity against Streptococcus pneumoniae strain 5649
Method in brief: (§3)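 Rat lung infection. Rats inoculated intratracheally with 0.5 mL bacterial suspension in 5% gastric hog mucin containing log 10⁶-10⁸ cfu. Dosed daily on days 1-3, starting 18 h post-inoculation. Lung bacterial burden measured by serial-dilution plating of lung homogenates on day 4. ED50, the dose giving a 2 log reduction versus vehicle-treated infected controls, was calculated from group means by linear regression.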

[13] = tested on: Streptococcus pyogenes; test: In vivo antibacterial activity against Streptococcus pyogenes strain C203
[14] = tested on: Streptococcus pneumoniae; test: (§4) In vivo antibacterial activity against Streptococcus pneumoniae strain 6396
[15] = tested on: Streptococcus pneumoniae; test: (§5) In vivo antibacterial activity against Streptococcus pneumoniae strain 6303
[16] = tested on: Streptococcus pneumoniae; test: as §2; remark: listed apart in the source
[17] = tested on: Streptococcus pneumoniae; test: as §4; method in brief: as §3; remark: listed apart in the source
[18] = tested on: Staphylococcus aureus; test: (§6) In vivo antibacterial activity against Staphylococcus aureus strain 10649
[19] = tested on: Staphylococcus aureus; test: as §6; remark: listed apart in the source
Method in brief: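 Mice were inoculated intravenously with a 100-fold LD50 of the organism, then dosed by oral gavage at 1 and 5 h post-inoculation across a dose range. Survival was monitored for 7 days. ED50 is the dose giving 50% survival of treated mice over the trial.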

[20] = tested on: Streptococcus pneumoniae; test: as §5; method in brief: as §3; remark: listed apart in the source

## CC[C@H]1OC(=O)[C@H](C)C(=O)[C@H](C)[C@@H](O[C@@H]2O[C@H](C)C[C@H](N(C)C)[C@H]2O)[C@](C)(OC/C=C/c2ccccc2)C[C@@H](C)C(=O)[C@H](C)[C@H]2NC(=O)O[C@@]21C
[1]
  MIC: 0.03 µg/mL (≈ 0.042 µM)
[2]
  MIC: 0.25 µg/mL (≈ 0.35 µM)
[3]
  MIC: 4 µg/mL (≈ 5.6 µM)
[4]
  MIC: 0.25 µg/mL (≈ 0.35 µM)
[5]
  MIC: 0.1 µg/mL (≈ 0.14 µM)
[6]
  MIC: > 100 µg/mL
[7]
  MIC: 0.1 µg/mL (≈ 0.14 µM)
[8]
  MIC: 64 µg/mL (≈ 89.5 µM)
[9]
  MIC: 0.03 µg/mL (≈ 0.042 µM)
[10]
  MIC: 64 µg/mL (≈ 89.5 µM)

## C=CCO[C@@]1(C)C[C@@H](C)C(=O)[C@H](C)[C@@H](O)[C@](C)(O)[C@@H](CC)OC(=O)[C@H](C)C(=O)[C@H](C)[C@H]1O[C@@H]1O[C@H](C)C[C@H](N(C)C)[C@H]1O
[2]
  MIC: 32 µg/mL (≈ 52.1 µM)
[3]
  MIC: > 128 µg/mL
[4]
  MIC: 8 µg/mL (≈ 13 µM)
[11]
  MIC: 12.5 µg/mL (≈ 20.4 µM)
[6]
  MIC: > 100 µg/mL
[7]
  MIC: 50 µg/mL (≈ 81.5 µM)
[8]
  MIC: > 128 µg/mL
[9]
  MIC: 4 µg/mL (≈ 6.52 µM)
[10]
  MIC: > 128 µg/mL

## C=CCO[C@@]1(C)C[C@@H](C)C(=O)[C@H](C)[C@H]2NC(=O)O[C@]2(C)[C@@H](CC)OC(=O)[C@H](C)C(=O)[C@H](C)[C@H]1O[C@@H]1O[C@H](C)C[C@H](N(C)C)[C@H]1O
[1]
  MIC: 0.25 µg/mL (≈ 0.391 µM)
[2]
  MIC: 2 µg/mL (≈ 3.13 µM)
[3]
  MIC: 64 µg/mL (≈ 100 µM)
[4]
  MIC: 0.25 µg/mL (≈ 0.391 µM)
[5]
  MIC: 0.78 µg/mL (≈ 1.22 µM)
[6]
  MIC: > 100 µg/mL
[7]
  MIC: 1.56 µg/mL (≈ 2.44 µM)
[8]
  MIC: > 64 µg/mL
[9]
  MIC: 0.5 µg/mL (≈ 0.783 µM)
[10]
  MIC: > 64 µg/mL

## CC[C@H]1OC(=O)[C@H](C)[C@@H](O[C@H]2C[C@@](C)(OC)[C@@H](O)[C@H](C)O2)[C@H](C)[C@@H](O[C@@H]2O[C@H](C)C[C@H](N(C)C)[C@H]2O)[C@](C)(O)C[C@@H](C)C(=O)[C@H](C)[C@@H](O)[C@]1(C)O [ERYTHROMYCIN]
[1]
  MIC: 0.06 µg/mL (≈ 0.0818 µM)
[2]
  MIC: 32 µg/mL (≈ 43.6 µM)
[3]
  MIC: 8 µg/mL (≈ 10.9 µM)
[4]
  MIC: 16 µg/mL (≈ 21.8 µM)
[6]
  MIC: > 100 µg/mL
[7]
  MIC: 6.2 µg/mL (≈ 8.45 µM)
[8]
  MIC: > 128 µg/mL
[9]
  MIC: 0.06 µg/mL (≈ 0.0818 µM)
[10]
  MIC: > 128 µg/mL

## CC[C@H]1OC(=O)[C@H](C)[C@@H](O[C@H]2C[C@@](C)(OC)[C@@H](O)[C@H](C)O2)[C@H](C)[C@@H](O[C@@H]2O[C@H](C)C[C@H](N(C)C)[C@H]2O)[C@](C)(O)C[C@@H](C)CN(C)[C@H](C)[C@@H](O)[C@]1(C)O [AZITHROMYCIN]
[12]
  ED50: 78.7 mg/kg
[13]
  ED50: 6.1 mg/kg
  MIC: 0.06 µg/mL (≈ 0.0801 µM)
[13]; Streptococcus pyogenes, read-out: MIC
  MIC: 0.06 µg/mL (≈ 0.0801 µM)
[14]
  MIC: > 128 µg/mL
[15]
  MIC: 0.12 µg/mL (≈ 0.16 µM)
[16]
  MIC: 16 µg/mL (≈ 21.4 µM)
[17]
  ED50: > 100 mg/kg
[18]
  MIC: 0.78 µg/mL (≈ 1.04 µM)
[19]
  ED50: 24.8 mg/kg

## CC[C@H]1OC(=O)[C@H](C)C(=O)[C@H](C)[C@@H](O[C@@H]2O[C@H](C)C[C@H](N(C)C)[C@H]2O)[C@](C)(OC)C[C@@H](C)C(=O)[C@H](C)[C@H]2N(CCCCn3cnc(-c4cccnc4)c3)C(=O)O[C@]12C [TELITHROMYCIN]
[1]
  MIC: 0.004 µg/mL (≈ 0.00493 µM)
[12]
  ED50: 25.8 mg/kg
[2]
  MIC: 2 µg/mL (≈ 2.46 µM)
[14]
  MIC: 0.125 µg/mL (≈ 0.154 µM)
[15]
  MIC: 0.004 µg/mL (≈ 0.00493 µM)
[20]
  ED50: 34.1 mg/kg
[16]
  MIC: 0.5 µg/mL (≈ 0.616 µM)
[6]
  MIC: > 100 µg/mL
[8]
  MIC: 8 µg/mL (≈ 9.85 µM)
[9]
  MIC: 0.004 µg/mL (≈ 0.00493 µM)
[17]
  ED50: 26.7 mg/kg
[18]
  MIC: 0.1 µg/mL (≈ 0.123 µM)
[19]
  ED50: 12.5 mg/kg
[10]
  MIC: 8 µg/mL (≈ 9.85 µM)

## CC[C@H]1OC(=O)[C@H](C)C(=O)[C@H](C)[C@@H](O[C@@H]2O[C@H](C)C[C@H](N(C)C)[C@H]2O)[C@](C)(OC/C=C/c2ccccc2)C[C@@H](C)C(=O)[C@H](C)[C@@H](O)[C@]1(C)O
[1]
  MIC: 0.25 µg/mL (≈ 0.362 µM)
[2]
  MIC: 2 µg/mL (≈ 2.9 µM)
[3]
  MIC: 128 µg/mL (≈ 186 µM)
[4]
  MIC: 2 µg/mL (≈ 2.9 µM)
[5]
  MIC: 1.56 µg/mL (≈ 2.26 µM)
[6]
  MIC: > 100 µg/mL
[7]
  MIC: 1.56 µg/mL (≈ 2.26 µM)
[8]
  MIC: 64 µg/mL (≈ 92.8 µM)
[9]
  MIC: 0.25 µg/mL (≈ 0.362 µM)
[10]
  MIC: 64 µg/mL (≈ 92.8 µM)

## CC[C@H]1OC(=O)[C@H](C)C(=O)[C@H](C)[C@@H](O[C@@H]2O[C@H](C)C[C@H](N(C)C)[C@H]2O)[C@](C)(OCC=Cc2cnc3ccccc3c2)C[C@@H](C)C(=O)[C@H](C)[C@H]2NC(=O)O[C@@]21C [CETHROMYCIN]
[1]
  MIC: 0.004 µg/mL (≈ 0.00522 µM)
[2]
  MIC: 0.125 µg/mL (≈ 0.163 µM)
[3]
  MIC: 2 µg/mL (≈ 2.61 µM)
[4]
  MIC: 0.25 µg/mL (≈ 0.326 µM)
[5]
  MIC: 0.05 µg/mL (≈ 0.0653 µM)
[6]
  MIC: > 100 µg/mL
[7]
  MIC: 0.05 µg/mL (≈ 0.0653 µM)
[8]
  MIC: 0.25 µg/mL (≈ 0.326 µM)
[9]
  MIC: 0.004 µg/mL (≈ 0.00522 µM)
[10]
  MIC: 1 µg/mL (≈ 1.31 µM)

## CC[C@H]1OC(=O)[C@H](C)C(=O)[C@H](C)[C@@H](O[C@@H]2O[C@H](C)C[C@H](N(C)C)[C@H]2O)[C@@](C)(OC/C=C/c2cnc3ccccc3c2)C[C@@H](C)C(=O)[C@H](C)[C@@H](O)[C@]1(C)O
[1]
  MIC: 0.2 µg/mL (≈ 0.27 µM)
[2]
  MIC: 0.1 µg/mL (≈ 0.135 µM)
[3]
  MIC: 16 µg/mL (≈ 21.6 µM)
[4]
  MIC: 0.25 µg/mL (≈ 0.337 µM)
[5]
  MIC: 0.2 µg/mL (≈ 0.27 µM)
[6]
  MIC: > 100 µg/mL
[7]
  MIC: 0.2 µg/mL (≈ 0.27 µM)
[8]
  MIC: 16 µg/mL (≈ 21.6 µM)
[9]
  MIC: 0.03 µg/mL (≈ 0.0405 µM)
[10]
  MIC: 100 µg/mL (≈ 135 µM)
